Assay results reported in ChEMBL document CHEMBL3864165, “Design, synthesis, and AChE inhibitory activity of new benzothiazole-piperazines” (Bioorg Med Chem Lett, 2016).

How the values were obtained:
Acetylcholinesterase [1] = molecular target: T1, Acetylcholinesterase (Electrophorus electricus, UniProt O42275); assay: Inhibition of electric eel AChE preincubated for 15 mins followed by acetylthiocholine iodide substrate addition measured for 5 mins by Ellman's spectrophotometric method
[2] = molecular target: Acetylcholinesterase (Electrophorus electricus) (UniProt O42275); assay: Inhibition of electric eel AChE at 10^-6 M preincubated for 15 mins followed by acetylthiocholine iodide substrate addition measured for 5 mins by Ellman's spectrophotometric method relative to control
Sequence of Acetylcholinesterase (Electrophorus electricus) (O42275 24-633 limits assumed): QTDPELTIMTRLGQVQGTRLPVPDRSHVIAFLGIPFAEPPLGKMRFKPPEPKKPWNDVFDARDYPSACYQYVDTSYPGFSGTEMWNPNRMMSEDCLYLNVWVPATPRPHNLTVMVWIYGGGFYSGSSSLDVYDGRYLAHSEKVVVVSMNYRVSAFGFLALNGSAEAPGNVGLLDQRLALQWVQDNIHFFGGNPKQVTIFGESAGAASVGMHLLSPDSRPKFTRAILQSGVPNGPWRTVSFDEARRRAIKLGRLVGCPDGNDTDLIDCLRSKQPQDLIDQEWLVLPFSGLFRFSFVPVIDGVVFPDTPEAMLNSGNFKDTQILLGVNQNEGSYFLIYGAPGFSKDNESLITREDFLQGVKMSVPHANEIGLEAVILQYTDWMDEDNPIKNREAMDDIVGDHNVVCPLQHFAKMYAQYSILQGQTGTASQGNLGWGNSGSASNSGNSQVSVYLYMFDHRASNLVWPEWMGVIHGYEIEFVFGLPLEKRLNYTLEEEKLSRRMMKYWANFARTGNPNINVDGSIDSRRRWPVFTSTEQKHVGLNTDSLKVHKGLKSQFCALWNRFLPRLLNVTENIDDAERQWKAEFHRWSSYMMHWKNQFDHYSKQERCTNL

[3] = Cytotoxicity against mouse NIH/3T3 cells after 24 hrs by MTT assay
[4] = molecular target: Acetylcholinesterase (Electrophorus electricus) (UniProt O42275); assay: Inhibition of electric eel AChE at 10^-7 M preincubated for 15 mins followed by acetylthiocholine iodide substrate addition measured for 5 mins by Ellman's spectrophotometric method relative to control
[5] = molecular target: Acetylcholinesterase (Electrophorus electricus) (UniProt O42275); assay: Inhibition of electric eel AChE at 10^-3 M preincubated for 15 mins followed by acetylthiocholine iodide substrate addition measured for 5 mins by Ellman's spectrophotometric method relative to control
[6] = molecular target: Acetylcholinesterase (Electrophorus electricus) (UniProt O42275); assay: Inhibition of electric eel AChE at 10^-4 M preincubated for 15 mins followed by acetylthiocholine iodide substrate addition measured for 5 mins by Ellman's spectrophotometric method relative to control
Salmonella typhimurium [7] = assay: Genotoxicity in Salmonella typhimurium TA100 assessed as increase in number of revertants at 1.25 mg/ml in presence of aroclor-1254-induced Sprague-Dawley rat liver S9 fraction by Ames-MPF assay relative to control; type: toxicity, organism-based; conditions: salmonella enterica subsp. enterica serovar typhimurium
Outline: (§1)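 Ames MPF microplate fluctuation format, run with and without S9 metabolic activation. The read-out is the count of positive (revertant) wells. A run is accepted only when positive controls give more than 25 positive wells and negative controls give fewer than eight.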

Salmonella typhimurium [8] = assay: Genotoxicity in Salmonella typhimurium TA98 assessed as increase in number of revertants at 0.625 mg/ml in absence of aroclor-1254-induced Sprague-Dawley rat liver S9 fraction by Ames-MPF assay relative to control; type: toxicity, organism-based; conditions: salmonella enterica subsp. enterica serovar typhimurium; outline: as §1
Salmonella typhimurium [9] = assay: Genotoxicity in Salmonella typhimurium TA98 assessed as increase in number of revertants at 2.5 mg/ml in absence of aroclor-1254-induced Sprague-Dawley rat liver S9 fraction by Ames-MPF assay relative to control; type: toxicity, organism-based; conditions: salmonella enterica subsp. enterica serovar typhimurium; outline: as §1
Salmonella typhimurium [10] = assay: Genotoxicity in Salmonella typhimurium TA100 assessed as increase in number of revertants at 5 mg/ml in absence of aroclor-1254-induced Sprague-Dawley rat liver S9 fraction by Ames-MPF assay relative to control; type: toxicity, organism-based; conditions: salmonella enterica subsp. enterica serovar typhimurium; outline: as §1
Salmonella typhimurium [11] = assay: Genotoxicity in Salmonella typhimurium TA98 assessed as increase in number of revertants at 0.3125 mg/ml in presence of aroclor-1254-induced Sprague-Dawley rat liver S9 fraction by Ames-MPF assay relative to control; type: toxicity, organism-based; conditions: salmonella enterica subsp. enterica serovar typhimurium; outline: as §1
Salmonella typhimurium [12] = assay: Genotoxicity in Salmonella typhimurium TA98 assessed as increase in number of revertants at 0.156 mg/ml in absence of aroclor-1254-induced Sprague-Dawley rat liver S9 fraction by Ames-MPF assay relative to control; type: toxicity, organism-based; conditions: salmonella enterica subsp. enterica serovar typhimurium; outline: as §1
Salmonella typhimurium [13] = assay: Genotoxicity in Salmonella typhimurium TA100 assessed as increase in number of revertants at 0.625 mg/ml in absence of aroclor-1254-induced Sprague-Dawley rat liver S9 fraction by Ames-MPF assay relative to control; type: toxicity, organism-based; conditions: salmonella enterica subsp. enterica serovar typhimurium; outline: as §1
Salmonella typhimurium [14] = assay: Genotoxicity in Salmonella typhimurium TA100 assessed as increase in number of revertants at 0.625 mg/ml in presence of aroclor-1254-induced Sprague-Dawley rat liver S9 fraction by Ames-MPF assay relative to control; type: toxicity, organism-based; conditions: salmonella enterica subsp. enterica serovar typhimurium; outline: as §1
Salmonella typhimurium [15] = assay: Genotoxicity in Salmonella typhimurium TA100 assessed as increase in number of revertants at 2.5 mg/ml in absence of aroclor-1254-induced Sprague-Dawley rat liver S9 fraction by Ames-MPF assay relative to control; type: toxicity, organism-based; conditions: salmonella enterica subsp. enterica serovar typhimurium; outline: as §1
Salmonella typhimurium [16] = assay: Genotoxicity in Salmonella typhimurium TA98 assessed as increase in number of revertants at 5 mg/ml in presence of aroclor-1254-induced Sprague-Dawley rat liver S9 fraction by Ames-MPF assay relative to control; type: toxicity, organism-based; conditions: salmonella enterica subsp. enterica serovar typhimurium; outline: as §1
Salmonella typhimurium [17] = assay: Genotoxicity in Salmonella typhimurium TA98 assessed as increase in number of revertants at 2.5 mg/ml in presence of aroclor-1254-induced Sprague-Dawley rat liver S9 fraction by Ames-MPF assay relative to control; type: toxicity, organism-based; conditions: salmonella enterica subsp. enterica serovar typhimurium; outline: as §1
Salmonella typhimurium [18] = assay: Genotoxicity in Salmonella typhimurium TA98 assessed as increase in number of revertants at 1.25 mg/ml in absence of aroclor-1254-induced Sprague-Dawley rat liver S9 fraction by Ames-MPF assay relative to control; type: toxicity, organism-based; conditions: salmonella enterica subsp. enterica serovar typhimurium; outline: as §1
Salmonella typhimurium [19] = assay: Genotoxicity in Salmonella typhimurium TA100 assessed as increase in number of revertants at 2.5 mg/ml in presence of aroclor-1254-induced Sprague-Dawley rat liver S9 fraction by Ames-MPF assay relative to control; type: toxicity, organism-based; conditions: salmonella enterica subsp. enterica serovar typhimurium; outline: as §1
Salmonella typhimurium [20] = assay: Genotoxicity in Salmonella typhimurium TA100 assessed as increase in number of revertants at 1.25 mg/ml in absence of aroclor-1254-induced Sprague-Dawley rat liver S9 fraction by Ames-MPF assay relative to control; type: toxicity, organism-based; conditions: salmonella enterica subsp. enterica serovar typhimurium; outline: as §1
Salmonella typhimurium [21] = assay: Genotoxicity in Salmonella typhimurium TA100 assessed as increase in number of revertants at 0.156 mg/ml in absence of aroclor-1254-induced Sprague-Dawley rat liver S9 fraction by Ames-MPF assay relative to control; type: toxicity, organism-based; conditions: salmonella enterica subsp. enterica serovar typhimurium; outline: as §1
Acetylcholinesterase [22] = molecular target: T1, Acetylcholinesterase; assay: Mixed-type inhibition of electric eel AChE preincubated for 15 mins followed by acetylthiocholine iodide substrate addition measured for 5 mins by Lineweaver-Burk plot analysis
Outline: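 Substrate-velocity curves recorded with and without inhibitor, with initial velocities measured at acetylthiocholine (ATC) concentrations from 600 µM down to 18.75 µM. Data analysed as 1/V plots. Ki taken as the x-axis intercept of a secondary plot of 1/V versus inhibitor concentration.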

Salmonella typhimurium [23] = assay: Genotoxicity in Salmonella typhimurium TA98 assessed as increase in number of revertants at 1.25 mg/ml in presence of aroclor-1254-induced Sprague-Dawley rat liver S9 fraction by Ames-MPF assay relative to control; type: toxicity, organism-based; conditions: salmonella enterica subsp. enterica serovar typhimurium; outline: as §1
Salmonella typhimurium [24] = assay: Genotoxicity in Salmonella typhimurium TA98 assessed as increase in number of revertants at 5 mg/ml in absence of aroclor-1254-induced Sprague-Dawley rat liver S9 fraction by Ames-MPF assay relative to control; type: toxicity, organism-based; conditions: salmonella enterica subsp. enterica serovar typhimurium; outline: as §1
Salmonella typhimurium [25] = assay: Genotoxicity in Salmonella typhimurium TA98 assessed as increase in number of revertants at 0.3125 mg/ml in absence of aroclor-1254-induced Sprague-Dawley rat liver S9 fraction by Ames-MPF assay relative to control; type: toxicity, organism-based; conditions: salmonella enterica subsp. enterica serovar typhimurium; outline: as §1
Salmonella typhimurium [26] = assay: Genotoxicity in Salmonella typhimurium TA100 assessed as increase in number of revertants at 0.3125 mg/ml in absence of aroclor-1254-induced Sprague-Dawley rat liver S9 fraction by Ames-MPF assay relative to control; type: toxicity, organism-based; conditions: salmonella enterica subsp. enterica serovar typhimurium; outline: as §1
Salmonella typhimurium [27] = assay: Genotoxicity in Salmonella typhimurium TA100 assessed as increase in number of revertants at 0.156 mg/ml in presence of aroclor-1254-induced Sprague-Dawley rat liver S9 fraction by Ames-MPF assay relative to control; type: toxicity, organism-based; conditions: salmonella enterica subsp. enterica serovar typhimurium; outline: as §1
Salmonella typhimurium [28] = assay: Genotoxicity in Salmonella typhimurium TA100 assessed as increase in number of revertants at 0.3125 mg/ml in presence of aroclor-1254-induced Sprague-Dawley rat liver S9 fraction by Ames-MPF assay relative to control; type: toxicity, organism-based; conditions: salmonella enterica subsp. enterica serovar typhimurium; outline: as §1
Salmonella typhimurium [29] = assay: Genotoxicity in Salmonella typhimurium TA98 assessed as increase in number of revertants at 0.625 mg/ml in presence of aroclor-1254-induced Sprague-Dawley rat liver S9 fraction by Ames-MPF assay relative to control; type: toxicity, organism-based; conditions: salmonella enterica subsp. enterica serovar typhimurium; outline: as §1
Salmonella typhimurium [30] = assay: Genotoxicity in Salmonella typhimurium TA98 assessed as increase in number of revertants at 0.156 mg/ml in presence of aroclor-1254-induced Sprague-Dawley rat liver S9 fraction by Ames-MPF assay relative to control; type: toxicity, organism-based; conditions: salmonella enterica subsp. enterica serovar typhimurium; outline: as §1
Salmonella typhimurium [31] = assay: Genotoxicity in Salmonella typhimurium TA100 assessed as increase in number of revertants at 5 mg/ml in presence of aroclor-1254-induced Sprague-Dawley rat liver S9 fraction by Ames-MPF assay relative to control; type: toxicity, organism-based; conditions: salmonella enterica subsp. enterica serovar typhimurium; outline: as §1

T1 sequence (O42275 whole entry): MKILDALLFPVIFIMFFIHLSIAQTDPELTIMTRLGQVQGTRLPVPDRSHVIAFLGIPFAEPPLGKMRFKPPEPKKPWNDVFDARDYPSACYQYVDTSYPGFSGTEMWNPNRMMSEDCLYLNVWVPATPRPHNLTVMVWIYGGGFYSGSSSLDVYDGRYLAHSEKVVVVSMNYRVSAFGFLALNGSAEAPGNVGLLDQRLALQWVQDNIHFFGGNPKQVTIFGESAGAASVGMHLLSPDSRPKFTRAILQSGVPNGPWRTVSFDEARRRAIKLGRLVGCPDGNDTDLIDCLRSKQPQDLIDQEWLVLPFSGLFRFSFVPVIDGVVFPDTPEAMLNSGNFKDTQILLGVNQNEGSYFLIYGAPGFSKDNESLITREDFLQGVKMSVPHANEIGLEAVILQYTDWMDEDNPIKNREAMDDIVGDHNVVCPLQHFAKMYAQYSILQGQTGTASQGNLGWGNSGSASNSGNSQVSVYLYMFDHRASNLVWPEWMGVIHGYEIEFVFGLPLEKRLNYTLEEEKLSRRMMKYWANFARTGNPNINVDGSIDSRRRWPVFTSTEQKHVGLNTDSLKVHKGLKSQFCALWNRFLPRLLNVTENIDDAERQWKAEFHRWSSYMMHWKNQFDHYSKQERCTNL

COc1cc2nc(NC(=O)CN3CCN(Cc4ccc(C(F)(F)F)cc4)CC3)sc2cc1OC
IC50 (Acetylcholinesterase [1]): 198 nM
inhibition [2]: > 50%

COc1cc2c(cc1OC)C(=O)C(CC1CCN(Cc3ccccc3)CC1)C2 (stereo not given) [DONEPEZIL]
IC50 at 24 h ([3]; nih3t3): 316000 nM

COc1ccc2nc(NC(=O)CN3CCN(CCCN(C)C)CC3)sc2c1
IC50 (Acetylcholinesterase [1]): 117 nM
inhibition [2]: > 50%
inhibition [4]: > 50%

COc1ccc2nc(NC(=O)CN3CCN(Cc4ccc(Cl)cc4)CC3)sc2c1
inhibition [5]: > 95%
inhibition [6]: 90%
IC50 (Acetylcholinesterase [1]): 220 nM
inhibition [2]: > 50%

COc1cc2nc(NC(=O)CN3CCN(CCCN(C)C)CC3)sc2cc1OC
fold change (FC) (Salmonella typhimurium [7]): 1.36
inhibition [5]: > 95%
fold change (FC) (Salmonella typhimurium [8]): 1.04
fold change (FC) (Salmonella typhimurium [9]): 1.15
fold change (FC) (Salmonella typhimurium [10]): 0.05
fold change (FC) (Salmonella typhimurium [11]): 1.4
inhibition [6]: 90%
fold change (FC) (Salmonella typhimurium [12]): 0.94
fold change (FC) (Salmonella typhimurium [13]): 0.69
fold change (FC) (Salmonella typhimurium [14]): 0.53
fold change (FC) (Salmonella typhimurium [15]): 0.32
fold change (FC) (Salmonella typhimurium [16]): 1.49
IC50 (Acetylcholinesterase [1]): 57.6 nM
fold change (FC) (Salmonella typhimurium [17]): 1.02
fold change (FC) (Salmonella typhimurium [18]): 0.52
fold change (FC) (Salmonella typhimurium [19]): 1.36
fold change (FC) (Salmonella typhimurium [20]): 1.32
fold change (FC) (Salmonella typhimurium [21]): 0.79
inhibition [2]: > 50%
Ki (Acetylcholinesterase [22]): 250 nM
fold change (FC) (Salmonella typhimurium [23]): 0.84
inhibition [4]: > 50%
fold change (FC) (Salmonella typhimurium [24]): 0.89
fold change (FC) (Salmonella typhimurium [25]): 0.47
fold change (FC) (Salmonella typhimurium [26]): 0.9
fold change (FC) (Salmonella typhimurium [27]): 0.98
IC50 at 24 h ([3]; NIH/3T3 cells): 100000 nM
fold change (FC) (Salmonella typhimurium [28]): 0.6
fold change (FC) (Salmonella typhimurium [29]): 0.56
fold change (FC) (Salmonella typhimurium [30]): 0.28
fold change (FC) (Salmonella typhimurium [31]): 1.43

COc1cc2nc(NC(=O)CN3CCN(Cc4ccc(C)cc4)CC3)sc2cc1OC
IC50 (Acetylcholinesterase [1]): 215 nM
inhibition [2]: > 50%

COc1ccc2nc(NC(=O)CN3CCN(Cc4ccc(C)cc4)CC3)sc2c1
IC50 (Acetylcholinesterase [1]): 326 nM
inhibition [2]: > 50%
